PKA-R2B act: activators of PKA-R2B holoenzyme, primary screen, biochemical, fluorescence polarization, Cy5-IP20, human. 340,000 compounds, 0.079% hits. cAMP-dependent protein kinase catalytic subunit beta (Homo sapiens) + cAMP-dependent …. AID 504700, 2011. activation, % at 11.4 µM. PKA-R2B holoenzyme dissociation; R2B truncated from residue 108, S112A mutant; 0% DMSO only, 100% 113 µM cGMP;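 active means activation above a cutoff set at the mean over all compounds plus 3 SD, cut at about 18% in these data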;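 further: higher means more holoenzyme dissociation and a rise in polarization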
PKA-R1A activ: activators of PKA-R1A holoenzyme, primary screen, biochemical, fluorescence polarization, Cy5-IP20, bovine R1A, mouse PKAc | cAMP-dependent protein kinase type I-alpha regulatory subunit (Bos taurus) + … | PKA-R1A dissociation; scaled: DMSO 0%, 113 µM cGMP 100% | activation, % at 11.4 µM | 340,000 compounds, 0.083% hits | AID 504707, 2011;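 active means percent activation above the mean of all tested compounds plus 3 SD, cut at about 19% in these data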;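 further: higher means more PKAc released from R1A so a rise in polarization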
procasp7 counter: procaspase-7 activators, primary screen, counter-screen for procaspase-3 activator project, biochemical, absorbance, HTS, human. AID 463210, 2010. Caspase-7 (Homo sapiens), P55210. 330,000 compounds, 0.093% hits. recombinant procaspase-7, Ac-DEVD-pNA absorbance 405 nm; D23A/D198A/D206A triple mutant, cannot self-cleave; scale: DMSO 0, 5 µM enzyme 100. activation, % at 8.5 µM;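 active means percent activation above the screen-wide mean plus 3 SD, cut at about 25% in these data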
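signal = Epi-absorbance of released pNA at 405 nm, two timepoints | assay system = Uncleavable procaspase-7 mutant enzyme | reagent = Ac-DEVD-pNA substrate, 400 µM as added | times = 1 h enzyme–compound preincubation and 2 h substrate reaction, both 25 °C | benchmarks = low DMSO alone, high DMSO plus 5 µM PC-7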
proCasp3 act: activators of human procaspase-3 D3A mutant, primary screen, biochemical, absorbance, PC-3 D3A mutant, single concentration | activation, % at 8.5 µM | Caspase-3 (Homo sapiens), P42574 | recombinant procaspase-3 D3A, Ac-DEVD-pNA absorbance 405 nm | 330,000 compounds, 0.11% hits | AID 463141, 2010;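 active means activation above the mean of all tested compounds plus 3 SD, cut at about 21% in these data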
Target sequence (P42574 whole entry D9A/D28A/D175A): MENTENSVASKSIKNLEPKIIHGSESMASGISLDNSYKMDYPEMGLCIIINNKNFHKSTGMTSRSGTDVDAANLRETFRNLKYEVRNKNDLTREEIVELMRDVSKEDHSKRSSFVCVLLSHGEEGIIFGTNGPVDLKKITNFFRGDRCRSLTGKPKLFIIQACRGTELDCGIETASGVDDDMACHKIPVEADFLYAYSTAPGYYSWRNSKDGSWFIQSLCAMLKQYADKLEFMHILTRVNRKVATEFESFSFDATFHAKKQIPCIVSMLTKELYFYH
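Assay system – Procaspase-3 D3A mutant, all three cleavage aspartates alanine · Controls – DMSO-only low control, 5 µM PC-3 D3A high control · Schedule – 1 h compound preincubation, 2 h substrate hydrolysis at 25 °C · Signal – 405 nm absorbance of p-nitroaniline, reads at 0 and 120 min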
procasp7 triplic: procaspase-7 activators, counter-screen for procaspase-3 activator project, biochemical, absorbance, triplicate, human. activation, % at 8.5 µM. shares compounds with proCasp3 act. recombinant procaspase-7, Ac-DEVD-pNA absorbance; asp23/198/206-to-Ala mutant, cannot self-cleave. 210 tested, under 10 active;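 active means mean activation above a set limit taken from an earlier procaspase-7 screen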
procasp3 conf: activators of human procaspase-3 D3A mutant, confirmation, biochemical, absorbance, PC-3 D3A mutant, triplicate | shares compounds with proCasp3 act | recombinant PC-3 D3A, Ac-DEVD-pNA absorbance 405 nm; 100% is higher-enzyme control | activation, % at 8.5 µM | 210 compounds, 10% hits | AID 488954, 2010;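 active means mean activation above a set limit carried over from the earlier primary screen, cut at about 22% in these data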
PC3 dual counter: procaspase-3 activators, counter-screen for dual procaspase-3/7 activator project, biochemical, absorbance, PC-3 D3A mutant, human; shares compounds with procasp7 counter; recombinant PC-3 D3A, Ac-DEVD-pNA absorbance 405 nm; aspartates 9, 28, 175 changed to alanine; 100% = enzyme control; activation, % at 8.5 µM; 290 tested, under 10 active;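 active means mean percent activation across triplicates above a set limit taken from the earlier primary procaspase-3 screen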
PC7 dual conf: activation of procaspase-7 enzyme – biochemical, absorbance, human, dual procaspase-3/-7 activator project, confirmation | shares compounds with procasp7 counter | recombinant procaspase-7, Ac-DEVD-pNA absorbance 405 nm; D23A/D198A/D206A mutant that cannot self-cleave | activation, % at 8.5 µM | 290 tested, under 10 active;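 active means mean activation above a set limit carried over from the earlier primary screen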
R2B FP artifact: fluorescence polarization artefacts, biochemical, artefact control for PKA-R2B activator project. shares compounds with PKA-R2B act. FP artifact counterscreen. activation, % at 11.4 µM. 270 compounds, 6% hits. AID 504796, 2011; in the data active means activation above about 20%;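 further: Cy5 labelled IP20 peptide probe with compound but no PKA protein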
PKA-R2B act conf: activators of PKA-R2B holoenzyme, confirmation, biochemical, fluorescence polarization, human | activation, % at 11.4 µM | PKA-R2B complex, activation | 270 compounds, 9% hits | shares compounds with PKA-R2B act; in the data active means activation above about 19%
R1A FP artifact: FP signal interference without PKA proteins, confirmation, artefact control for PKA-R1A activator project, biochemical, fluorescence polarization, triplicate; 280 compounds, 7% hits; Cy5-IP20 peptide alone, fluorescence polarization artifact counterscreen; shares compounds with PKA-R1A activ; AID 504799, 2011; activation, % at 11.4 µM;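 active means mean activation over triplicate runs exceeds the adjusted cutoff derived for the parent primary screen, cut at about 19% in these data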;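 further: no PKA protein present so any polarization rise reflects compound interference; higher means stronger polarization artifact and likely false positive in parent screen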
PKA-R1A confirm: activators of PKA-R1A holoenzyme, confirmation, biochemical, fluorescence polarization, Cy5-IP20, triplicate | shares compounds with PKA-R1A activ | PKA-R1A holoenzyme dissociation | activation, % at 11.4 µM | 280 compounds, 9% hits;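 active means mean activation over replicate wells exceeds the adjusted hit threshold taken from the earlier primary screen, cut at about 20% in these data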
Target sequence (P00514 whole entry, looked up): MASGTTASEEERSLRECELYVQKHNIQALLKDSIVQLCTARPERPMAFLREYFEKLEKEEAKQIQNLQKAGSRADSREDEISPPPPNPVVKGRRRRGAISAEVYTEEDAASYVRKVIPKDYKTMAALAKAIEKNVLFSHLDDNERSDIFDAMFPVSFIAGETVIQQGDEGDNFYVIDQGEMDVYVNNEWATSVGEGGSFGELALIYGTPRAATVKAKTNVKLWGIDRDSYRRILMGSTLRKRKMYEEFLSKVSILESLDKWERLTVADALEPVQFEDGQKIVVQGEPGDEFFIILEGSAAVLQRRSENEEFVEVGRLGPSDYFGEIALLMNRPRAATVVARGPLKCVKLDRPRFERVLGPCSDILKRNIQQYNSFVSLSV
A number is an active result. In the library only some 0.29% were active in any assay of this set; here they are far more common.

How did COc1ccc(NP2(=O)OCC(C)(N)CO2)cc1 (stereo not given) do in these assays?
PKA-R2B act: inactive; PKA-R1A activ: 20; R1A FP artifact: inactive; PKA-R1A confirm: inactive

How did CC(C)C1C(C#N)=C(N)Oc2c1c(=O)oc1ccccc21 (stereo not given) do in these assays?
PKA-R2B act: inactive; PKA-R1A activ: inactive

Results for COc1ccc(-n2c(C)nc3cc(C(=O)N4CCC5(CC4)OCCO5)ccc32)cc1 ?
PKA-R2B act: inactive; PKA-R1A activ: inactive; procasp7 counter: inactive; proCasp3 act: inactive

Results for CC1CN(C)C(C)(C)CC1(O)c1ccccc1 (stereo not given) ?
PKA-R2B act: inactive; PKA-R1A activ: inactive; procasp7 counter: inactive; proCasp3 act: inactive

Results for O=C(C(=O)N1CCC2(CC1)OCCO2)c1c[nH]c2ccccc12 ?
PKA-R2B act: inactive; PKA-R1A activ: inactive; procasp7 counter: inactive; proCasp3 act: inactive

What do the screens show for `CC1([N+](=O)[O-])COP(=O)(Nc2ccccc2F)OC1` (stereo not given)?
PKA-R2B act: inactive; PKA-R1A activ: inactive

Results for CCC(C)NC(=O)c1c(N)n(Cc2ccc3c(c2)OCO3)c2nc3ccccc3nc12 (stereo not given) ?
PKA-R2B act: inactive; PKA-R1A activ: inactive; procasp7 counter: inactive; proCasp3 act: 70; procasp7 triplic: inactive; procasp3 conf: inactive

How did CC1=CP(=O)(Oc2ccc([N+](=O)[O-])cc2)CC1 (stereo not given) do in these assays?
PKA-R2B act: inactive; PKA-R1A activ: 19; R1A FP artifact: inactive; PKA-R1A confirm: inactive

How did CN(C(=O)c1ccc(Cl)nc1)C1(c2ccccc2Cl)CCCCC1=O (stereo not given) do in these assays?
PKA-R2B act: 21; PKA-R1A activ: inactive; procasp7 counter: inactive; proCasp3 act: inactive; R2B FP artifact: inactive; PKA-R2B act conf: inactive

Results for CC(C)CCNC(=O)c1c(N)n(CC2CCCO2)c2nc3ccccc3nc12 (stereo not given) ?
PKA-R2B act: inactive; PKA-R1A activ: inactive; procasp7 counter: inactive; proCasp3 act: 25; procasp7 triplic: inactive; procasp3 conf: inactive

How did CCCNc1oc(-c2cccc3ccccc23)nc1C#N do in these assays?
PKA-R2B act: inactive; PKA-R1A activ: inactive; procasp7 counter: 32; proCasp3 act: 33; PC3 dual counter: inactive; PC7 dual conf: inactive

What do the screens show for `C=C1[C@H]2CC[C@H]3[C@]4(C)C[C@H](O[C@@H]5OC(CO)[C@@H](OSOOO)[C@H](OS(=O)(=O)O)[C@H]5OC(=O)CC(C)C)C[C@@H](C(=O)O)[C@H]4CC[C@]3(C2)[C@H]1O` (stereo not given in full)?
PKA-R2B act: inactive; PKA-R1A activ: 19; procasp7 counter: inactive; proCasp3 act: inactive; R1A FP artifact: inactive; PKA-R1A confirm: inactive

How did Nc1c(C(=O)OCc2ccccc2)c2nc3ccccc3nc2n1Cc1cccs1 do in these assays?
PKA-R2B act: inactive; PKA-R1A activ: inactive; procasp7 counter: inactive; proCasp3 act: inactive

Results for O=C1NC(=O)C(=C/C=C/c2coc3ccc(Br)cc3c2=O)C(=O)N1 ?
procasp7 counter: inactive; proCasp3 act: inactive

How did COc1ccc(-c2nc3ccc(C(=O)N4CCC5(CC4)OCCO5)cc3nc2-c2ccc(OC)cc2)cc1 do in these assays?
PKA-R2B act: inactive; PKA-R1A activ: inactive; procasp7 counter: 52; proCasp3 act: 30; PC3 dual counter: inactive; PC7 dual conf: inactive

What do the screens show for `COC(=O)C1=C(c2ccc(-c3ccccc3)c(F)c2)C[C@@H]2CC[C@H]1N2C(=O)NCc1cc(C)oc1C(F)(F)F`?
PKA-R2B act: inactive; PKA-R1A activ: inactive; procasp7 counter: inactive; proCasp3 act: inactive

Results for O=C1CCN(C(=O)C(Cl)Cl)N1 ?
PKA-R2B act: inactive; PKA-R1A activ: inactive; procasp7 counter: inactive; proCasp3 act: inactive

What do the screens show for `CCC(CO)(C(=O)OC1C[N+]2(C)CCC1CC2)c1ccccc1` (stereo not given)?
PKA-R2B act: 20; PKA-R1A activ: inactive; procasp7 counter: inactive; proCasp3 act: inactive; R2B FP artifact: inactive; PKA-R2B act conf: inactive

How did CCC(C)OC(=O)c1c(N)n(Cc2cccs2)c2nc3ccccc3nc12 (stereo not given) do in these assays?
PKA-R2B act: inactive; PKA-R1A activ: inactive; procasp7 counter: inactive; proCasp3 act: 23; procasp7 triplic: inactive; procasp3 conf: inactive
